Assay results taken from ChEMBL document CHEMBL1127386, “Nitrogen-in-the-ring pyranoses and furanoses: structural basis of inhibition of mammalian glycosidases” (J Med Chem, 1994).

Legend:
[1] = Concentration that causes 50% inhibition of mammalian alpha-glucosidase (endoplasmic reticulum glucosidase II) was determined in rat liver; NI is less than 50 % inhibition at 1000 uM
Beta-galactosidase [2] = molecular target: T1, Beta-galactosidase (Rattus norvegicus, UniProt D3ZUM4); assay: Concentration that causes 50% inhibition of mammalian lactase beta-galactosidase was determined in rat intestine; NI is less than 50 % inhibition at 1000 uM
T1 sequence (D3ZUM4 whole entry): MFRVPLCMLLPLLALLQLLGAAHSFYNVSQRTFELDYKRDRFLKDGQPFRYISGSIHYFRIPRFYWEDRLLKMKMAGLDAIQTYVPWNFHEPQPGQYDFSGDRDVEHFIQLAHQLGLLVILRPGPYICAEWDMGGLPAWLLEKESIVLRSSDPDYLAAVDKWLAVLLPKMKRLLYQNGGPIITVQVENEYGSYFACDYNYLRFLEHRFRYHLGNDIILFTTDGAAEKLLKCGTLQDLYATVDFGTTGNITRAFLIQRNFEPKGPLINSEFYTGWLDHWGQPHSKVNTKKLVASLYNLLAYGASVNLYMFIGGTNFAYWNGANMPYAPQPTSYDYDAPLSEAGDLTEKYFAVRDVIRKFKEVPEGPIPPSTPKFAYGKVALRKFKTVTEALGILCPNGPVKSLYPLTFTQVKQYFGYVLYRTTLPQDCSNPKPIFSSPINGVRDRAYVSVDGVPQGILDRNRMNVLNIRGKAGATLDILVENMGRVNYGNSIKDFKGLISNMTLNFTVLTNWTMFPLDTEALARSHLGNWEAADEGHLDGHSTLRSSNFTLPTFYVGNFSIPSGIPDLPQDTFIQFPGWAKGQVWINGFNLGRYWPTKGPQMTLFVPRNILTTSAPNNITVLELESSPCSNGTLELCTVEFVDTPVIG

Beta-galactosidase [3] = molecular target: T1, Beta-galactosidase; assay: Concentration that causes 50% inhibition of mammalian epididymal beta-galactosidase was determined in rat epididymis NI is less than 50 % inhibition at 1000 uM; type: tissue-based
Beta-galactosidase [4] = molecular target: T2, Beta-galactosidase (Bos taurus, UniProt Q58D55); assay: Concentration that causes 50% inhibition of mammalian lysosomal beta-galactosidase was determined in bovine liver; NI is less than 50 % inhibition at 1000 uM
T2 sequence (Q58D55 whole entry): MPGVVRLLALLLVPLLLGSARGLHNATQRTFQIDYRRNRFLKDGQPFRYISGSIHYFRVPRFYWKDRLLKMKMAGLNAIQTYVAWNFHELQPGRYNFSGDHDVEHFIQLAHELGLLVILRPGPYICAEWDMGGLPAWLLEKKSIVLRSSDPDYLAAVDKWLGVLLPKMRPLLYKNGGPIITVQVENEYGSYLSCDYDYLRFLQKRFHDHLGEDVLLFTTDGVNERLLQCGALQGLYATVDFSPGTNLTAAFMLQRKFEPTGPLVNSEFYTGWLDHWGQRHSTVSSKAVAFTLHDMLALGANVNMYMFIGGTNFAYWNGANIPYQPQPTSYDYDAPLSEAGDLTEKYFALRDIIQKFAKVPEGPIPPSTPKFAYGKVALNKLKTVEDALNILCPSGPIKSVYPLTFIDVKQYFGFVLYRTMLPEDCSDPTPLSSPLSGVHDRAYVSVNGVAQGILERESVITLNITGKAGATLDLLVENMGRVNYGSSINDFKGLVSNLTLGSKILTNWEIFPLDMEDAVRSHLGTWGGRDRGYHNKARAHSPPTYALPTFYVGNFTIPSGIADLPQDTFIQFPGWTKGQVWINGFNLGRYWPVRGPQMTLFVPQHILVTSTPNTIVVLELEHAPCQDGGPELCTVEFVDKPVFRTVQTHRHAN

Trehalase [5] = molecular target: T3, Trehalase (Rattus norvegicus, UniProt O70282); assay: Concentration that causes 50% inhibition of mammalian trehalase was determined in rat intestine; NI is less than 50 % inhibition at 1000 uM
T3 sequence (O70282 whole entry): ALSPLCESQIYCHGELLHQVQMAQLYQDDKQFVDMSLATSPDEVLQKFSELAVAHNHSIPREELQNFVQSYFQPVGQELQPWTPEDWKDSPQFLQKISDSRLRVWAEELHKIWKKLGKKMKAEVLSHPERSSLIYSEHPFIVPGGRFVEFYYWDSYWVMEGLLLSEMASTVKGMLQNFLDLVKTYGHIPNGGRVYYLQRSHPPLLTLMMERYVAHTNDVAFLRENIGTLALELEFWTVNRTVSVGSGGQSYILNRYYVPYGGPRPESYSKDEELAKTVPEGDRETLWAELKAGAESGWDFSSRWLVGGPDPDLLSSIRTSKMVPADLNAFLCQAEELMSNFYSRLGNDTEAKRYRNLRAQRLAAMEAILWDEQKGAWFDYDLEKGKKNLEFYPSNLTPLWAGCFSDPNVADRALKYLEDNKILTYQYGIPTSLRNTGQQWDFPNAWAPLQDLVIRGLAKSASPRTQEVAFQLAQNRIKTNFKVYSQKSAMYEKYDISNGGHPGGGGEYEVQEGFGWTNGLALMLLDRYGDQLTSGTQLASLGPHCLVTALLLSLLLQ

Beta-galactosidase [6] = molecular target: T1, Beta-galactosidase; assay: Concentration that causes 50% inhibition of mammalian lysosomal beta-galactosidase was determined in rat liver; NI is less than 50 % inhibition at 1000 uM
[7] = molecular target: Lysosomal alpha-glucosidase (Rattus norvegicus, UniProt Q6P7A9); assay: Concentration that causes 50% inhibition of mammalian alpha-glucosidase (lysosomal) was determined in rat liver; NI is less than 50 % inhibition at 1000 uM
Chain of Lysosomal alpha-glucosidase (Q6P7A9 whole entry): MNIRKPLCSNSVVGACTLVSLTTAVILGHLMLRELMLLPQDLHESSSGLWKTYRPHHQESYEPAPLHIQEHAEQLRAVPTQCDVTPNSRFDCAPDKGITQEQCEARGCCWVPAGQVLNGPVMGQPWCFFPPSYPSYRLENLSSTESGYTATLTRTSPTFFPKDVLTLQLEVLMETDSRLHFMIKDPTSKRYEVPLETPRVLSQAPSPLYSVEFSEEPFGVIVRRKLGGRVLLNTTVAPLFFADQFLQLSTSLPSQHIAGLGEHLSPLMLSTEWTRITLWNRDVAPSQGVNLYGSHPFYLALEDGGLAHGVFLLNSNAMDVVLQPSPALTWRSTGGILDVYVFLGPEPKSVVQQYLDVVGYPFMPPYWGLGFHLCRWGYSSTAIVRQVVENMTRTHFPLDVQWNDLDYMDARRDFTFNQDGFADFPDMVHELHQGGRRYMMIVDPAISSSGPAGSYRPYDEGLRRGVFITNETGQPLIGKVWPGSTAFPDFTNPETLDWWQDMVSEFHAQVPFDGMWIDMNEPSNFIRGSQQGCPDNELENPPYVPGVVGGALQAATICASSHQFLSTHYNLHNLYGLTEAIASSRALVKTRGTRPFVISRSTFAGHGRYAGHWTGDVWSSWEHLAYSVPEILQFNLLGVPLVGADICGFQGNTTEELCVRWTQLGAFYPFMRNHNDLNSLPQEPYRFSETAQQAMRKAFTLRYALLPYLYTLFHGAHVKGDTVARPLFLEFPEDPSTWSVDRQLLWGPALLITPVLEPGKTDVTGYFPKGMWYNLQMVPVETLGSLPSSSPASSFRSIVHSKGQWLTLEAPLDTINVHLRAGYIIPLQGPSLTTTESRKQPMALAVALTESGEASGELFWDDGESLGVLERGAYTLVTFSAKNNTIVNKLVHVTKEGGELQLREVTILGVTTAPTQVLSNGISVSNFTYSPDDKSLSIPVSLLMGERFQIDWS

Beta-galactosidase [8] = molecular target: T2, Beta-galactosidase; assay: Concentration that causes 50% inhibition of mammalian cytosolic beta-galactosidase was determined in bovine liver; NI is less than 50 % inhibition at 1000 uM
Beta-galactosidase [9] = molecular target: T1, Beta-galactosidase; assay: Concentration that causes 50% inhibition of mammalian epididymal beta-galactosidase was determined in rat epididymis; NI is less than 50 % inhibition at 1000 uM; type: tissue-based
[10] = Concentration that causes 50% inhibition of mammalian alpha-glucosidase (endoplasmic reticulum glucosidase II) was determined in rat liver NI is less than 50 % inhibition at 1000 uM; type: tissue-based
Trehalase [11] = molecular target: T3, Trehalase; assay: Concentration that causes 50% inhibition of mammalian trehalase was determined in rat intestine; NI is less than 50 % inhibition at 1000 micro M
Alpha-glucosidase [12] = molecular target: T4, Alpha-glucosidase (Bos taurus, UniProt Q9MYM4); assay: Inhibition of mammalian alpha-glucosidase (lysosomal) was determined in bovine liver; NI is less than 50 % inhibition at 1000 uM
T4 sequence (Q9MYM4 whole entry): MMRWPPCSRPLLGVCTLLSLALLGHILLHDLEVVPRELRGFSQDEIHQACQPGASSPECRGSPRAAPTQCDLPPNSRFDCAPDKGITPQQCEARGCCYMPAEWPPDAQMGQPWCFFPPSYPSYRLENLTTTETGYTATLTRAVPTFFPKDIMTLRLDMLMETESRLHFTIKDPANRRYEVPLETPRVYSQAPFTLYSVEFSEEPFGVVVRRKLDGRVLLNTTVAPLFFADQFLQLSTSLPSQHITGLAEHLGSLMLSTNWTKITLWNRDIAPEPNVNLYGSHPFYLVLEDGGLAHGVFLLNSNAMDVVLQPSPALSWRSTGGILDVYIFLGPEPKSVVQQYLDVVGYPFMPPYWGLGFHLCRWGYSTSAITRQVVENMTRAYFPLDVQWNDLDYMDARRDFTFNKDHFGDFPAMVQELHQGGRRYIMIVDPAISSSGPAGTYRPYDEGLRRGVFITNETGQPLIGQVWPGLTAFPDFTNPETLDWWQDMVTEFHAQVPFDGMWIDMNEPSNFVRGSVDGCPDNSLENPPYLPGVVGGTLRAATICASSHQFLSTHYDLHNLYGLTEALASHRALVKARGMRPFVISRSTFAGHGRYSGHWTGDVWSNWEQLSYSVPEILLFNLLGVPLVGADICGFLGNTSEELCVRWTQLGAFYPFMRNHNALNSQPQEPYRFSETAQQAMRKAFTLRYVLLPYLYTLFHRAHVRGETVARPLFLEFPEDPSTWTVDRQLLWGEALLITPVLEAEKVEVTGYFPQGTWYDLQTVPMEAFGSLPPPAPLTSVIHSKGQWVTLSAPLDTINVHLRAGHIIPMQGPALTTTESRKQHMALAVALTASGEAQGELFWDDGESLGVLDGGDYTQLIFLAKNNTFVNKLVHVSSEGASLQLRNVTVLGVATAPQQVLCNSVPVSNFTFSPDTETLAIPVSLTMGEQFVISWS

[13] = molecular target: Lactase/phlorizin hydrolase (Rattus norvegicus, UniProt Q02401); assay: Tested for competitive inhibition of rat intestinal lactase
Chain of Lactase/phlorizin hydrolase (Q02401 868-1928 limits assumed): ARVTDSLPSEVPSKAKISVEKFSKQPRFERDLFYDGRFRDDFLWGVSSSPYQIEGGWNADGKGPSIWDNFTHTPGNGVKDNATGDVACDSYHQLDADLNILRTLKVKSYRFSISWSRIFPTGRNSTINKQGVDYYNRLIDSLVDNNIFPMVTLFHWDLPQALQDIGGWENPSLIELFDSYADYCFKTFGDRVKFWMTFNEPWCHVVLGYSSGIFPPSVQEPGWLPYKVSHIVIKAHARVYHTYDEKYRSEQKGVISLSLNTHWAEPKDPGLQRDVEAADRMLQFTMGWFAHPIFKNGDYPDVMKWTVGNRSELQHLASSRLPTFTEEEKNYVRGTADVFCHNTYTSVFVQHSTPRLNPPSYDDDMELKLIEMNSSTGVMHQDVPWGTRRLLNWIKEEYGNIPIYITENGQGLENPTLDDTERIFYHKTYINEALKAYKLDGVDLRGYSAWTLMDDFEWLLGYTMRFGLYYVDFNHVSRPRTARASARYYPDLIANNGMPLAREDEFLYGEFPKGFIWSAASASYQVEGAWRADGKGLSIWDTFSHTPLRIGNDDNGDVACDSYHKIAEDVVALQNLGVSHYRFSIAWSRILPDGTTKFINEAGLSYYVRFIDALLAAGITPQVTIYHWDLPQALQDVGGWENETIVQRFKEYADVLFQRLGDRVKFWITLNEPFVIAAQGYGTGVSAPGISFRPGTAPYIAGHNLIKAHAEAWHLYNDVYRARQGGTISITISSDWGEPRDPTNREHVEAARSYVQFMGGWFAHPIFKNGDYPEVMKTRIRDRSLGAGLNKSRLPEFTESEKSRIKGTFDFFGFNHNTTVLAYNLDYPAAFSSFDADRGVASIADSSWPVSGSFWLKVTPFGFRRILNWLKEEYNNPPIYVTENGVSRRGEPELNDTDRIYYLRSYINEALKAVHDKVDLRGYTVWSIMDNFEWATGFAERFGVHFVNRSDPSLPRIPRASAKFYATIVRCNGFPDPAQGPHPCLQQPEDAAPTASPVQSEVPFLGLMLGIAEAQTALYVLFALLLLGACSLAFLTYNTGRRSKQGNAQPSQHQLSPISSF
Summary of the method: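 Brush border membranes from rat small intestine, assayed at pH 5.8 with lactose as substrate. Released D-glucose was measured colorimetrically by the D-glucose oxidase–peroxidase method. Ki and inhibition mode were determined.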

Alpha-glucosidase [14] = molecular target: T4, Alpha-glucosidase; assay: Inhibition of mammalian alpha-glucosidase (lysosomal) was determined in bovine liver; type: tissue-based
[15] = Concentration that causes 50% inhibition of mammalian alpha-glucosidase (endoplasmic reticulum glucosidase II) was determined in rat liver; type: tissue-based
Beta-galactosidase [16] = molecular target: T1, Beta-galactosidase; assay: Concentration that causes 50% inhibition of mammalian lysosomal beta-galactosidase was determined in rat liverNI is less than 50 % inhibition at 1000 uM
Trehalase [17] = molecular target: T3, Trehalase; assay: Concentration that causes 50% inhibition of mammalian trehalase was determined in rat intestine
Beta-galactosidase [18] = molecular target: T2, Beta-galactosidase; assay: Concentration that causes 50% inhibition of mammalian lysosomal beta-galactosidase was determined in bovine liver NI is less than 50 % inhibition at 1000 uM; type: tissue-based
Beta-galactosidase [19] = molecular target: T2, Beta-galactosidase; assay: Concentration that causes 50% inhibition of mammalian cytosolic beta-galactosidase was determined in bovine liver NI is less than 50 % inhibition at 1000 uM; type: tissue-based
Beta-galactosidase [20] = molecular target: T1, Beta-galactosidase; assay: Concentration that causes 50% inhibition of mammalian beta-galactosidase was determined in rat intestine; NI is less than 50 % inhibition at 1000 uM
Beta-galactosidase [21] = molecular target: T1, Beta-galactosidase; assay: Concentration that causes 50% inhibition of mammalian beta-galactosidase was determined in rat epididymis; NI is less than 50 % inhibition at 1000 uM; type: tissue-based

## OC[C@H]1NCC[C@@H](O)[C@H]1O
[1]
  IC50: No inhibition
Beta-galactosidase [2]
  IC50: No inhibition
Beta-galactosidase [3]
  IC50: No inhibition
Beta-galactosidase [4]
  IC50: No inhibition
Trehalase [5]
  IC50: No inhibition
Beta-galactosidase [6]
  IC50: No inhibition
[7]
  IC50: No inhibition
Beta-galactosidase [8]
  IC50: No inhibition

## OC[C@H]1N[C@H](CO)[C@@H](O)[C@@H]1O
[1]
  IC50: No inhibition
Beta-galactosidase [4]
  IC50: No inhibition
Beta-galactosidase [9]
  IC50: No inhibition
Beta-galactosidase [6]
  IC50: No inhibition

## OC[C@H]1NCC[C@H](O)[C@@H]1O
[10]
  IC50: No inhibition
Trehalase [11]
  IC50: No inhibition
Beta-galactosidase [4]
  IC50: No inhibition
Alpha-glucosidase [12]
  IC50: No inhibition
Beta-galactosidase [9]
  IC50: No inhibition
Beta-galactosidase [6]
  IC50: No inhibition
[13]
  Ki: 1.9 µM
[7]
  IC50: No inhibition

## OC[C@H]1NCC[C@@H](O)[C@@H]1O [FAGOMINE]
Alpha-glucosidase [14]
  IC50: 520 µM
Beta-galactosidase [4]
  IC50: No inhibition
Trehalase [5]
  IC50: No inhibition
Beta-galactosidase [9]
  IC50: No inhibition
[15]
  IC50: 840 µM
Beta-galactosidase [6]
  IC50: No inhibition
[7]
  IC50: No inhibition

## OC[C@H]1NC[C@H](O)[C@@H](O)[C@@H]1O (stereo in doubt; 1) [DUVOGLUSTAT]
Beta-galactosidase [3]
  IC50: No inhibition
Beta-galactosidase [16]
  IC50: No inhibition
Trehalase [17]
  IC50: 42 µM
Beta-galactosidase [18]
  IC50: No inhibition
Beta-galactosidase [19]
  IC50: No inhibition

## OC[C@H]1NC[C@H](O)[C@@H](O)[C@@H]1O (stereo in doubt; 2) [DUVOGLUSTAT]
[10]
  IC50: No inhibition
Beta-galactosidase [20]
  IC50: No inhibition
Beta-galactosidase [21]
  IC50: No inhibition

## OC[C@H]1NC[C@H](O)[C@@H](O)[C@@H]1O (stereo in doubt; 4) [DUVOGLUSTAT]
Beta-galactosidase [8]
  IC50: No inhibition

## OC[C@H]1NC[C@H](O)[C@@H](O)[C@@H]1O [DUVOGLUSTAT]
[1]
  IC50: No inhibition
Beta-galactosidase [4]
  IC50: No inhibition
Trehalase [5]
  IC50: No inhibition
Alpha-glucosidase [12]
  IC50: No inhibition
Beta-galactosidase [9]
  IC50: No inhibition
Beta-galactosidase [6]
  IC50: No inhibition
[7]
  IC50: No inhibition
